Measurements gathered from unrelated publications.
Protocols differ between the studies behind these lines.
JAK3: Tyrosine-protein kinase JAK3 (JAK3, Homo sapiens, UniProt P52333)
JAK3 JH1: Tyrosine-protein kinase JAK3, JH1 (JAK3, Homo sapiens, UniProt P52333)

SMILES	target	test	setting	measurement	value
CCCS(=O)(=O)Nc1ccc(F)c(C(=O)c2c[nH]c3ncc(-c4ccc(Cl)cc4)cc23)c1F	JAK3	enzyme activity, inhibitor	1 µM	inhibition	< 10%
COc1ccc2c(c1)O[C@H](c1ccc(OC)c(OC)c1)C[C@@H]2NC(=O)C1(c2ccc3c(c2)OC(F)(F)O3)CC1	JAK3 JH1	cell-free assay, competition with immobilised ligand	1 µM	remaining binding	100%
Cc1cc(NC(=O)c2cccc3cc(-c4cccc5[nH]nc(N)c45)ccc23)ccc1F	JAK3	enzyme activity, inhibitor	0.1 µM	activity vs control	94%
CSc1nc(C)c(-c2ccnc(Nc3ccc(N4CCOCC4)cc3)c2)[nH]1	JAK3	enzyme activity, inhibitor	10 µM	inhibition	65.5%
COc1cc2ncnc(Nc3ccc(F)c(Cl)c3)c2cc1OCCCN1CCOCC1	JAK3	cell-free assay	0.5 µM	remaining signal	96.6%
O=C(CSc1nc2nccnc2c(=O)n1CCc1ccccc1)Nc1nccs1	JAK3	enzyme activity, inhibitor	10 µM	inhibition	-2%
Cc1ccc(Nc2nccc(N(C)c3ccc4c(C)n(C)nc4c3)n2)cc1S(N)(=O)=O	JAK3	enzyme activity, inhibitor	10 µM	inhibition	77%
NS(=O)(=O)c1cc(NC(=O)Cc2ccccc2)ccc1Oc1cccc(Cl)c1	JAK3 JH1	cell-free assay, competition with immobilised ligand	1 µM	remaining binding	96%
C[C@@H]1CCN(c2nccc(-c3cnn4ncccc34)n2)C1	JAK3 JH1	cell-free assay	1 µM	remaining signal	80%
CNC(=O)c1cc(Oc2ccc(NC(=O)Nc3ccc(Cl)c(C(F)(F)F)c3)cc2)ccn1	JAK3	cell-free assay	0.5 µM	remaining signal	99.4%
CN1CC(Oc2cnc(C#N)cc2-c2ccn3nc(NC(=O)C4CC4)cc3c2)C1	JAK3	enzyme activity, inhibitor	1 µM	inhibition	15%
CCS(=O)(=O)c1cc2cc(C[C@](O)(CC(C)(C)c3ccc(F)cc3C(N)=O)C(F)(F)F)[nH]c2cn1	JAK3 JH1	cell-free assay, competition with immobilised ligand	1 µM	remaining binding	72%
CC/C(=N\NC(=O)NCc1cccc(O)c1)c1ccc(O)c(C)c1O	JAK3	enzyme activity, inhibitor	0.1 µM	inhibition	3%
O=C(NCCCC1CCCCC1)c1ccc(CNC(=O)c2cnn(-c3ccccc3)c2C(F)(F)F)cc1	JAK3 JH1	cell-free assay, competition with immobilised ligand	0.1 µM	remaining binding	100%
c1cnn2ncc(-c3ccnc(N4CCC45COC5)n3)c2c1	JAK3 JH1	cell-free assay	1 µM	remaining signal	68%
O=C(Nc1cnc(Oc2ccc(F)cc2)nc1)N1CCc2ncccc2[C@@H]1c1ccc(F)cc1	JAK3 JH1	cell-free assay, competition with immobilised ligand	1 µM	remaining binding	91%
COc1cc2ncnc(Nc3ccc(Oc4ccccc4)c(C)c3C)c2cc1OC	JAK3	enzyme activity, inhibitor	1 µM	inhibition	5%
CN(C)CC#Cc1ccc(OCCCc2sc(N3CCc4cccc(C(=O)Nc5nc6ccccc6s5)c4C3)nc2C(=O)O)c(F)c1	JAK3 JH1	cell-free assay, competition with immobilised ligand	1 µM	remaining binding	58%
Cc1sc(C(=O)NC2COC2)cc1-n1cc(NC(=O)Nc2c(F)cccc2Cl)cn1	JAK3	enzyme activity, inhibitor	10 µM	remaining activity	96.7%
